# A selection: hits, their analogues and other compounds. The true share with any hit is near 3.5%.
# RGS4 inh – inhibitors of human RGS4 | HEK293 M3R/RGS4 inducible, Fluo-4 calcium flux; active compounds read high; triggered by carbachol at its EC20 | B-score at 10 µM | hit rate 0.45% among 310,000 | AID 463165;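 active = B-score, a plate-corrected calcium signal, over three deviations above library mean, with baseline fluorescence within five deviations of library mean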;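 also: RGS4 expression induced by doxycycline in cells with stable M3 receptor; B-score is computed from the integrated fluorescence ratio over baseline after carbachol; higher B-score means a larger calcium signal and so more RGS4 inhibition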
# Target sequence (P49798 whole entry, looked up): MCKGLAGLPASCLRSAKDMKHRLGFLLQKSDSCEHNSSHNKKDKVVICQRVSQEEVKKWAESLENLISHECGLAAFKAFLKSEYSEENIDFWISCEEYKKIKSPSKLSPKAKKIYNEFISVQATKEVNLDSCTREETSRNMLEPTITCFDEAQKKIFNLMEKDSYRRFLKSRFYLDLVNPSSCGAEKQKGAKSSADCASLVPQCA
# MrgX1 allo act – allosterically activates human MrgX1 receptor signaling. AID 588675. hit rate 0.63% among 310,000. MrgX1-HEK293, Fluo-4 calcium flux, FDSS; active compounds read high. B-score at 10 µM. Q96LB2;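 active = plate-corrected calcium response at least 3 library SD above typical, normal starting fluorescence, not activating the receptor alone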;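 also: compound read alongside a low EC10 to EC30 dose of BAM8-22 agonist; peak minus trough fluorescence over baseline measured at the second addition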
# Target sequence (Q96LB2 whole entry, looked up): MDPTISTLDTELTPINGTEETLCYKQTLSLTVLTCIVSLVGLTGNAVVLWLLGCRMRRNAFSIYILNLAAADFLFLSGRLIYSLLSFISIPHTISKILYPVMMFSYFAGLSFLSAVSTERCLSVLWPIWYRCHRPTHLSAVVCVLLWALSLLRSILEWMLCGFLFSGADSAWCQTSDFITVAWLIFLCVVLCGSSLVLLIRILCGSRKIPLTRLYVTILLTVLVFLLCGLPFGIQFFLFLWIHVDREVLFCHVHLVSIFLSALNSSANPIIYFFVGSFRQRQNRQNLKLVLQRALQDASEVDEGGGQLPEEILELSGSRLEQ
# MrgX1 antagonist – antagonists of human MrgX1 receptor | B-score at 10 µM | MRGX1-HEK293 calcium flux, Fluo-4, BAM8-22 antagonism; active compounds read low | Q96LB2 | hit rate 1.3% among 310,000 | AID 588676;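 active = calcium-response B-score plate-corrected more than 3 library SD below zero, starting fluorescence within 5 deviations, no agonist response on first addition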;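 also: peak minus trough fluorescence over baseline after final BAM8-22 challenge near maximal dose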
# MrgX1 ag – activates human MrgX1 receptor signaling; B-score at 10 µM; Q96LB2; hit rate 0.44% among 310,000; MrgX1-HEK293 cells, Fluo-4 calcium fluorescence, agonist mode; active compounds read high;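 active = calcium response B-score plate-corrected fluorescence ratio at least 3 library SD, with starting fluorescence B-score inside 5 SD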
#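 Test system: Stable human MrgX1 HEK293 cell line | Schedule: Overnight plating before 1 h dye loading | Read-out basis: Baseline-normalised fluorescence change ratio, B-scored | Detection: Kinetic calcium dye fluorescence, Fluo-4 NW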
# RGS4 pot – potentiators or activators of RGS4 | hit rate 0.92% among 310,000 | B-score at 10 µM | HEK293 M3R/inducible RGS4, carbachol calcium flux Fluo4; active compounds read low;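 active = B-score of the integrated calcium signal more than 4 SD below the library mean, with starting fluorescence not abnormally high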;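 also: negative B-score means reduced calcium response which marks RGS4 activation or potentiation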
#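 Material: M3R-expressing HEK293 line, RGS4 induced by doxycycline | Schedule: Overnight RGS4 induction, 30 min dye load 37 °C, 20 min compound RT | Measured by: Fluo4 fluorescence kinetic imaging of calcium | Read-out: Integrated calcium ratio converted to B score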
# RGS4 activ val – confirmation of RGS4 activators | hit rate 89% among 1,100 | HEK293 M3R/RGS4 inducible, carbachol calcium flux Fluo4 | shares compounds with RGS4 pot | inhibition, % at 10 µM;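 active = inhibition above 3 SD of the buffer control wells, cut at about 41% in these data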;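 also: signal is the integrated peak-minus-minimum Fluo4 fluorescence over baseline ratio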
# M3R Ca counter – activity in cells without induced RGS4 expression; inhibition, % at 10 µM; hit rate 82% among 1,100; shares compounds with RGS4 pot; AID 602283; HEK293 M3R non-induced RGS4, Fluo4 calcium flux; after carbachol challenge at its EC90;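 active = inhibition exceeding 3 SD of buffer-only control wells, cut at about 26% in these data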;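 also: percent drop in integrated peak-minus-baseline over baseline Fluo4 ratio after carbachol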
# * hit, by the source's call; i = inactive; nt = no result given.
SMILES,RGS4 inh,MrgX1 allo act,MrgX1 antagonist,MrgX1 ag,RGS4 pot,RGS4 activ val,M3R Ca counter
Cn1nc(C(F)(F)F)c2cc(NC(=O)OCc3ccc(F)cc3)sc21,i,i,i,i,-7.88*,74.5*,83.8*
Clc1ccsc1-c1ccc2ccccc2n1,i,i,i,i,i,nt,nt
CCN(CC)C1CCN(C(=O)c2cc(COc3cccc4cccnc34)on2)C1 (stereo not drawn),i,nt,nt,nt,-9.15*,89.5*,75.3*
Cc1ccc(NC(=O)c2cnc(N3CCN(c4ccccn4)CC3)c3ccccc23)c(Br)c1,i,i,i,i,-11.1*,91.0*,75.8*
Cc1nc2ccc(Br)cc2c2c1CC(CBr)O2 (stereo not drawn),i,i,i,i,-8.08*,64.5*,83.8*
COCCCNC(=O)c1c(N)n(/N=C/c2cccs2)c2nc3ccccc3nc12,i,i,i,i,-8.13*,0.0,0.0
CCC(C(=O)OCC(=O)Nc1cccc(C(C)=O)c1)c1ccccc1 (stereo not drawn),i,i,i,i,i,nt,nt
Cc1cccc(NC(=S)N2CCN(S(=O)(=O)c3cccc(F)c3)CC2)c1,i,i,i,i,i,nt,nt
NC1=NC(=Nc2cccc(S(=O)(=O)N3CCOCC3)c2)c2ccccc21,i,i,i,i,i,nt,nt
Cc1cc(C)c2nc(NC(=O)[C@@H](NC(=O)c3cccc(S(=O)(=O)N4CCOCC4)c3)C(C)C)sc2c1,i,i,i,i,i,nt,nt
CC1CC(OC(=O)C(O)c2ccccc2)CC(C)(C)N1C (stereo not drawn),i,i,i,i,-10.3*,77.0*,38.3*
Cc1cccc(-c2cc(C(=O)Nc3cccnc3)c3ccccc3n2)c1,i,i,i,i,-9.49*,56.0*,0.0
CCc1nc(SCC(=O)N2CCCc3ccccc32)c2oc3ccccc3c2n1,i,i,i,i,-9.45*,89.5*,70.8*
COC(=O)c1ccccc1NC(=O)c1ccc(COc2cc(C)cc(C)c2)o1,i,i,i,i,-8.11*,46.0*,0.0
CN(C)C(=O)c1cc(C(=O)c2ccc(C(F)(F)F)cc2)c[nH]1,i,i,i,i,i,nt,nt
O=C(CSc1ccc([N+](=O)[O-])cc1)NNC(=O)c1ccccc1F,i,i,i,i,i,nt,nt
CCOc1ccc(S(=O)(=O)NCc2cccnc2)cc1C(C)C,i,i,i,i,i,nt,nt
O=C(CN1CCCC1)N1c2ccccc2Sc2ccccc21,i,i,i,i,-9.52*,92.0*,69.3*
CCOc1ccc(N2C(=O)C3CCCN3C2=O)cc1 (stereo not drawn),i,i,i,i,i,nt,nt
COc1cccc(-c2csc(N3CCN(C(=S)NCC(C)C)CC3)n2)c1,i,i,i,i,-7.69*,79.5*,55.8*
Cc1cccc(NS(=O)(=O)c2cc(C(=O)N3CCc4ccccc4C3)ccc2Cl)c1C,i,i,i,i,-8.13*,82.5*,29.8*
Cc1ccc(NC2=C(N3CCCCC3)C(=O)c3ccccc3C2=O)cc1,i,i,i,i,i,nt,nt
c1ccc(-c2nnc(N3CCN(c4ccccn4)CC3)c3ccccc23)cc1,i,i,i,i,-7.97*,91.5*,78.8*
CC(C)(C)c1ccc(C(=O)N2CCC(C(=O)NC3CC3)CC2)cc1,i,i,i,i,i,nt,nt
CCN(CC)CCC#CC(O)(c1ccccc1)C1CCCCC1 (stereo not drawn),i,i,i,i,-8.57*,91.0*,93.3*
SMILES,RGS4 inh,MrgX1 allo act,MrgX1 antagonist,MrgX1 ag,RGS4 pot,RGS4 activ val,M3R Ca counter
Clc1ccc(CNC2CCCC2)c(Cl)c1,i,i,i,i,i,nt,nt
O=C(N/N=C/c1c[nH]c2ccccc12)c1cc(-c2ccc(-c3ccccc3)cc2)n[nH]1,i,i,i,i,i,nt,nt
COc1ccc(NC(=O)c2cc3ccc(O)cc3o/c2=N\O)cc1,i,i,i,i,i,nt,nt
CC(=O)Nc1ccc(NC(=O)c2c(-c3ccccc3)noc2C)cn1,i,i,i,i,i,nt,nt
CC1CN(S(=O)(=O)c2cc(C(=O)NCCC3=CCCCC3)ccc2Cl)CC(C)O1 (stereo not drawn),i,i,i,i,i,nt,nt
N#C/C(=C(/O)c1cccc(F)c1)c1nc2ccccc2s1,i,i,i,i,i,nt,nt
Cc1cc(C)c(S(=O)(=O)Nc2ccc3c(c2)CCC3)c(C)c1,i,i,i,i,-10.1*,91.5*,73.8*
Cc1ccc(C(=O)NCC2CCCN2S(=O)(=O)c2cccs2)cc1C (stereo not drawn),i,i,i,i,i,nt,nt
O=C(Nc1ccc(Cl)c(Cl)c1)Nc1cc(S(=O)(=O)N2CCOCC2)ccc1N1CCCC1,i,i,i,i,-9.15*,72.5*,27.3*
CSc1n[nH]c(NC2=CC(=O)CCC2)n1,i,i,i,i,-7.66*,0.0,0.0
COC(=O)c1cc2ccsc2n1Cc1nc(-c2ccc(OC)cc2)oc1C,i,i,i,i,-11.2*,92.5*,79.3*
CC(C)CC(=O)NC(=S)Nc1ccccc1C(=O)Nc1ccccc1,i,i,i,i,i,nt,nt
CC(OC(=O)c1cc(=O)[nH]c2ccccc12)c1ccccc1 (stereo not drawn),i,i,i,i,i,nt,nt
CSc1ccc2c(c1)C(N1CCN(C)CC1)Cc1ccc(F)cc1S2 (stereo not drawn),i,i,i,i,-11.5*,94.0*,89.8*
Cc1nn(-c2ccccc2)c(C)c1/C=N/NC(=O)c1cc(-c2cccs2)[nH]n1,i,i,i,i,i,nt,nt
CC(C)c1ccc(NC(=O)CCNS(=O)(=O)c2cccc3nsnc23)cc1,i,i,i,i,-8.02*,0.0,0.0
CN1CCC(C2(O)c3ccccc3CCc3ccccc32)CC1,i,i,i,i,-9.99*,62.0*,83.8*
O=C(Cn1c(-c2cscn2)nc2ccccc21)Nc1ccccc1F,i,i,i,i,i,nt,nt
CCC(C)NCCOc1ccc(C(C)(C)c2ccccc2)cc1 (stereo not drawn),i,i,i,i,-7.78*,79.0*,33.8*
CC(Oc1cccc2cccnc12)C(=O)N/N=C/c1ccc2c(c1)OCO2 (stereo not drawn),i,i,i,i,-12.7*,0.0,0.0
CCCSc1ccc([C@H]2N[C@@](C)(C(=O)OC)[C@H]3C(=O)N(C)C(=O)[C@@H]23)cc1,i,i,i,i,i,nt,nt
Cn1c(=O)c2c(nc(NNC(=O)C(F)(F)F)n2C)n(C)c1=O,i,i,i,i,i,nt,nt

# High-throughput results deposited in PubChem BioAssay by Johns Hopkins Ion Channel Center.
